TRPN1 ag: activates the zebrafish TRPN1 channel. hit rate 0.18% among 220,000. HEK293 zebrafish TRPN1-YFP, Fluo-8 calcium fluorescence; 100% = response to 87 µM carbachol. activation, % at 3 µM;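 active = activation above its plate's cutoff, the mean activation of test wells on that plate plus 3 SD, cut at about 19% in these data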;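 also: 0% = DMSO alone and 100% = 87 µM carbachol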
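Material – zebrafish TRPN1-YFP in HEK293 cells · Doses – 3 µM single point · Schedule – dye 1 h 37 °C plus 30 min RT · Signal – Fluo-8 calcium fluorescence, excitation 470-495 nm, emission 515-575 nm · Read-out – % activation versus carbachol response · Control set – carbachol high, DMSO low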
GPR7 antag: human neuropeptides B/W receptor 1 antagonism; P48145; GPR7-expressing cells, fluorescence antagonist assay; inhibition, % at 4.4 µM; hit rate 1.1% among 290,000; in the data active = inhibition above about 16%, passing the limit was not always enough;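 also: cells stimulated with the agonist NPW; 0% = agonist with vehicle and 100% = vehicle without agonist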
TAAR1 ag: agonists of human TAAR1. Q96RJ0. CHO RD-HGA16 TAAR1, Fluo-8 calcium fluorescence; vehicle wells 0%, saturating PEA agonist 100%. activation, % at 3 µM. hit rate 0.99% among 360,000;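 active = activation above the mean activation of all test compounds in the run plus 3 SD, cut at about 38% in these data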
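Signal – calcium-sensitive Fluo-8 signal, excitation 470-495, emission 515-575 nm · System – RD-HGA16 (CHO) cells co-expressing Gα16 and hTAAR1 · Incubation – 17-24 h seeding, 75 min 37 °C dye, 30 min RT · Compound dosing – 3 µM single concentration · Repeats – no replicates (n 1)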
TRPML3 agonist: agonists of human TRPML3 channel; Q8TDD5; HEK293 TRPML3-YFP, Fluo-8 calcium fluorescence; 100% = the carbachol control signal; activation, % at 3 µM; hit rate 0.29% among 220,000; AID 1448;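 active = activation above its plate's cutoff, the mean activation of the plate's test wells plus 3 SD, cut at about 12% in these data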;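 also: 0% = DMSO only wells and 100% = carbachol wells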
Target sequence (Q8TDD5 whole entry, looked up): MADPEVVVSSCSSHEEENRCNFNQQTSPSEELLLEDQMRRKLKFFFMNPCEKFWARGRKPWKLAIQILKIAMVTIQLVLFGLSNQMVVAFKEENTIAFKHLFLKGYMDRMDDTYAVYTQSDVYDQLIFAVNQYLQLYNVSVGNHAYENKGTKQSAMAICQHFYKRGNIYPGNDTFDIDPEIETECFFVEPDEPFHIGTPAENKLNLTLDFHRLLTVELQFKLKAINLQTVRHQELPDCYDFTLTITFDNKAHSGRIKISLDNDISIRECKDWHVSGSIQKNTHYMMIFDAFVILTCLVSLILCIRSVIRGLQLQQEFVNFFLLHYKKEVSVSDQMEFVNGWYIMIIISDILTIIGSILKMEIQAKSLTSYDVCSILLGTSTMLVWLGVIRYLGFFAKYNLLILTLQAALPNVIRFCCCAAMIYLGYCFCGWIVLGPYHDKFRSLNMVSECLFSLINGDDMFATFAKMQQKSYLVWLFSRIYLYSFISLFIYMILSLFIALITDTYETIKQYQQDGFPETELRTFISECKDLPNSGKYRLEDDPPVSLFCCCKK
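system = HEK293 cells stably carrying human TRPML3-YFP | doses = one concentration, 3 µM nominal, 0.3% DMSO | timing = dye loading 1 h 37 °C then 30 min ambient, 125 s read | detection = Fluo-8 calcium dye fluorescence, ex 470-495, em 515-575 nm | benchmarks = high control carbachol 87 µM, low control DMSO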
LANA-H2B inh: blocks KSHV LANA binding to histone H2A/H2B; Q9QR71; cell-free LANA-H2A/H2B peptide, fluorescence polarization; inhibition, % (test concentration not listed); hit rate 0.6% among 320,000; AID 2629; in the data active = inhibition mostly above about 10%, no sharp cut-off; inactive = mostly below about 6.7%
TAAR1 antagonist: human TAAR1 antagonism | CHO RD-HGA16 TAAR1, Fluo-8 calcium fluorescence, antagonist | inhibition, % at 3 µM | Q96RJ0 | hit rate 1.5% among 360,000;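 active = inhibition above a per-plate cutoff, the mean inhibition of test compounds on that plate plus 3 SD, cut at about 49% in these data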;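 also: 0% = DMSO plus EC80 beta-PEA response and 100% = DMSO alone without agonist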
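Material: CHO RD-HGA16 cells bearing hTAAR1; compound dosing: one-point dosing, 3 µM nominal final; schedule: dye loading 75 min at 37 °C, then 30 min room temperature; measured by: calcium fluorescence with Fluo-8; control set: vehicle and agonist controls; replication: n of 1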
Active calls of the source: *; . = not tested or not shown; + = active, no number. An excerpt weighted towards active compounds, which were near 3.4% of everything screened.

SMILES	TRPN1 ag	GPR7 antag	TAAR1 ag	TRPML3 agonist	LANA-H2B inh	TAAR1 antagonist
CCOc1ccc(S(=O)(=O)N(C)c2ccc(OCC(=O)Nc3nc4ccccc4s3)cc2)cc1	0	1	1	0	-13	40
O=C(CN1C(=O)NC2(CCCC2)C1=O)Nc1ccccc1F	4	-3	14	1	27*	3
COC(=O)C1=C(C)N(C)C(=NCc2ccc(OC)cc2)NC1c1cccc(C(F)(F)F)c1 (stereo not given)	.	.	13	.	.	-6
COC(=O)C1=C(C)N(C)C(=NCc2ccc(OC)cc2)NC1c1cccc(F)c1 (stereo not given)	.	.	4	.	.	-7
CCc1ccc(C(c2c(C)nn(-c3ccccc3)c2N)c2c(C)nn(-c3ccccc3)c2N)cc1	1	4	-2	0	.	3
NS(=O)(=O)c1ccc(CNC(=O)C2CCCN2C(=O)c2cccs2)cc1 (stereo not given)	.	.	1	.	0	-8
COc1ccc(NC(=O)CSc2cn[nH]n2)c(OC)c1	.	1	1	.	34*	-13
FC(F)(F)c1cnc(NNC(=S)Nc2ccc(Cl)cc2)c(Cl)c1	26*	-15	8	18*	-2	13
Cc1ncc([N+](=O)[O-])n1CCO	0	-8	0	0	-17	-9
Cc1noc(C)c1C(=O)OCC(=O)NCCc1ccc(Cl)cc1	-2	20*	0	-1	-1	4
Cc1cc(O)cc(=O)n1-c1ccc(Cl)c(C(F)(F)F)c1	.	.	1	.	.	2
CC(/C=N/Nc1nc2ccccc2[nH]1)=C\c1ccccc1	-3	-15	40*	0	-4	38
Cc1cc(C)nc(N2CCCC(C(=O)Nc3ccc4c(c3)OCO4)C2)n1 (stereo not given)	-1	5	38*	-1	-5	67*
N/C(=N/OS(=O)(=O)c1ccc([N+](=O)[O-])cc1)c1ccncc1	1	-4	3	1	37*	-19
O=C(NNC(=O)c1ccc(Br)o1)c1csc(N2CCOCC2)n1	.	.	5	.	1	-8
CSc1nnc(C)c(/C=C/Nc2ccc(F)cc2)n1	0	-4	68*	1	2	32
CCCCNc1c(-c2ccc(OC)c(SC3CCCCC3)c2)nc2ccc(C)cn12	.	.	26	.	.	85*
Cc1ccc(C(=O)N2O[C@]34C=C[C@]25C[C@@H](O)CC[C@]5(C)C3CC[C@]2(C)[C@@H]([C@H](C)/C=C/[C@H](C)C(C)C)CC[C@H]24)cc1 (stereo not given in full)	.	.	3	.	.	-26
CC(C)Nc1nc(NC(C)(C)C)nc(Oc2ccc(=O)n(C)n2)n1	1	-10	39*	1	-2	-1
COc1ccc(NC(=O)CSc2nnnn2C)cc1	1	-11	3	1	1	-5
Cc1ccc(NC(=O)COC(=O)c2nn(C)c(=O)c3ccccc23)cc1F	.	.	8	.	-3	23
O=C1CC(c2ccc(F)cc2)CC(O)=C1C=NCCN1CCNCC1 (stereo not given)	1	-14	0	0	17*	3
C/C(=N/NC(=O)c1nnn(-c2nonc2N)c1COc1ccccc1)c1ccccc1	.	3	3	.	-4	-13
COc1ccc(OC)c2[nH]c(=O)c(CCNC(=O)c3cc4ccccc4o3)cc12	0	-4	3	0	1	25
Fc1ccc(CNCc2ccccc2Cl)cc1	-2	19*	1	-1	-1	1
SMILES	TRPN1 ag	GPR7 antag	TAAR1 ag	TRPML3 agonist	LANA-H2B inh	TAAR1 antagonist
Cc1ccnc(NC(=O)COc2ccc(Cl)cc2)n1	1	19*	-1	0	-1	-5
CC(C)(C)c1ccc(-n2nc(C(N)=O)c(O)cc2=O)cc1	1	1	6	1	-6	5
CCN(CC)S(=O)(=O)c1ccc2[nH]cc(C(=O)NCCN3CCCCCC3)c(=O)c2c1	2	-3	9	1	-1	6
Cc1c(Br)c([N+](=O)[O-])nn1C(C)C(=O)N1CCc2ccccc2C1 (stereo not given)	.	8	40*	.	-1	4
O=C(CS(=O)(=O)c1ccccc1)c1ccc2c(c1)OCCO2	-1	18*	3	1	1	-4
CC(=O)c1ccc(Oc2ccc(C(C)=O)cc2)cc1	2	4	5	2	6	9
c1ccc(CN2CCC3CC2c2c3cccc2N2CCOCC2)cc1 (stereo not given)	.	.	0	.	.	13
COc1ccc(S(=O)(=O)N2CCOC2CNC(=O)C(=O)NCc2ccccc2OC)cc1 (stereo not given)	.	13	2	.	100*	8
CC(C)=CCc1cc(-c2oc3cc(O)cc(O)c3c(=O)c2O)ccc1O	.	.	0	.	-1	6
CC(C)(C)c1ccc(NC(=O)COc2ccc(-n3ccnc3)cc2)cc1	12	2	22	3	0	57*
CC(=O)Nc1cccc(C)c1	.	.	2	.	-2	-2
CS(=O)(=O)Nc1cccc(C2=NN(C(=O)c3ccc(F)cc3)C(c3cccs3)C2)c1 (stereo not given)	.	12	7	.	2	-2
Cc1cc(O)cc(=O)n1-c1cccc([N+](=O)[O-])c1	.	.	4	.	.	-7
Cc1cc(N/N=C/c2ccc(Cl)cc2)nc(NCc2ccccc2)n1	0	3	40*	0	-3	34
COCCNc1nc(NCc2cccs2)nc2ccsc12	.	.	122*	.	.	104*
CC1CN(C(=O)Cn2cc(S(=O)(=O)CC(=O)N(C)c3ccccc3)c3ccccc32)CC(C)O1 (stereo not given)	.	-7	0	.	-1	-25
CCCc1ccc(-c2ccc(-c3noc(-c4ccncc4)n3)cc2)nc1	.	-5	2	.	-2	-4
Cc1onc(-c2ccccc2)c1C(=O)NNC(=S)NC(=O)c1ccc(Br)cc1	23*	-8	1	11	.	-10
COc1cccc(-c2c(C(=O)N/N=C/c3cccs3)nnn2-c2nonc2N)c1	.	-26	.	.	0	.
